# From ChEMBL document CHEMBL5058577, “EUbOPEN Chemogenomics Library 2 (Multiplex)” (2022)
# Tested on: U2OS
# Experiment: Multiplex assay against U2OS
# Type: toxicity, cell-based
# Conditions: human
# Method in brief: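 At seeding, live cells were stained with Hoechst33342, BioTracker Green Microtubule Cytoskeleton Dye, MitoTracker Red and Annexin V Alexa Fluor 680. After compound addition they were imaged on a CQ1 microscope at 37°C and 5% CO2, and CellPathfinder machine-learning gating sorted them into Hoechst high-intensity objects or normal cells, with normal cells further split into healthy, pyknosed or fragmented nuclei and pyknosed cells into mitotic or apoptotic. Tubulin, mitochondrial-mass and membrane-permeability phenotypes are given as per cents of cells with healthy nuclei.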
# [1] = 12 h, 1 µM, compound concentration 1 uM, replicate 1
# [2] = 12 h, 1 µM, compound concentration 1 uM, replicate 2
# [3] = 12 h, 10 µM, compound concentration 10 uM, replicate 1
# [4] = 12 h, 10 µM, compound concentration 10 uM, replicate 2
# [5] = 24 h, 1 µM, compound concentration 1 uM, replicate 1
# [6] = 24 h, 1 µM, compound concentration 1 uM, replicate 2
# [7] = 24 h, 10 µM, compound concentration 10 uM, replicate 1
# [8] = 24 h, 10 µM, compound concentration 10 uM, replicate 2
# [9] = 48 h, 1 µM, compound concentration 1 uM, replicate 1
# [10] = 48 h, 1 µM, compound concentration 1 uM, replicate 2
# [11] = 48 h, 10 µM, compound concentration 10 uM, replicate 1
# [12] = 48 h, 10 µM, compound concentration 10 uM, replicate 2
smiles,measurement,setting,value
OCCCNc1cc(-c2ccnc(Nc3cccc(Cl)c3)n2)ccn1,Population Apoptotic (%),[1],88%
same,Population Fragmented Nuclei (%),[1],38%
same,Population Healthy Nuclei (%),[1],52%
same,Population Hoechst High Intensity Objects (%),[1],3%
same,Population Membrane Permeable-Phenotype (%),[1],8%
same,Population Mitochondria Different-Phenotype (%),[1],4%
same,Population Mitotic Cells (%),[1],11%
same,Population Normal (%),[1],97%
same,Population Pyknosed Nuclei (%),[1],9%
same,Population Tubulin-Different-Phenotype (%),[1],4%
same,Total Cell Count,[1],200
same,Population Apoptotic (%),[2],80%
same,Population Fragmented Nuclei (%),[2],27%
same,Population Healthy Nuclei (%),[2],51%
same,Population Hoechst High Intensity Objects (%),[2],5%
same,Population Membrane Permeable-Phenotype (%),[2],10%
same,Population Mitochondria Different-Phenotype (%),[2],18%
same,Population Mitotic Cells (%),[2],20%
same,Population Normal (%),[2],94%
same,Population Pyknosed Nuclei (%),[2],20%
same,Population Tubulin-Different-Phenotype (%),[2],5%
same,Total Cell Count,[2],76
same,Population Apoptotic (%),[3],85%
same,Population Fragmented Nuclei (%),[3],37%
same,Population Healthy Nuclei (%),[3],56%
same,Population Hoechst High Intensity Objects (%),[3],4%
same,Population Membrane Permeable-Phenotype (%),[3],46%
same,Population Mitochondria Different-Phenotype (%),[3],36%
same,Population Mitotic Cells (%),[3],14%
same,Population Normal (%),[3],95%
same,Population Pyknosed Nuclei (%),[3],6%
same,Population Tubulin-Different-Phenotype (%),[3],46%
same,Total Cell Count,[3],237
same,Population Apoptotic (%),[4],91%
same,Population Fragmented Nuclei (%),[4],24%
same,Population Healthy Nuclei (%),[4],64%
same,Population Hoechst High Intensity Objects (%),[4],10%
same,Population Membrane Permeable-Phenotype (%),[4],47%
same,Population Mitochondria Different-Phenotype (%),[4],51%
same,Population Mitotic Cells (%),[4],8%
same,Population Normal (%),[4],89%
same,Population Pyknosed Nuclei (%),[4],11%
same,Population Tubulin-Different-Phenotype (%),[4],61%
same,Total Cell Count,[4],118
same,Population Apoptotic (%),[5],96%
same,Population Fragmented Nuclei (%),[5],43%
same,Population Healthy Nuclei (%),[5],43%
same,Population Hoechst High Intensity Objects (%),[5],7%
same,Population Membrane Permeable-Phenotype (%),[5],10%
same,Population Mitochondria Different-Phenotype (%),[5],10%
same,Population Mitotic Cells (%),[5],4%
same,Population Normal (%),[5],92%
same,Population Pyknosed Nuclei (%),[5],13%
same,Population Tubulin-Different-Phenotype (%),[5],6%
same,Total Cell Count,[5],200
same,Population Apoptotic (%),[6],94%
same,Population Fragmented Nuclei (%),[6],40%
same,Population Healthy Nuclei (%),[6],33%
same,Population Membrane Permeable-Phenotype (%),[6],16%
same,Population Mitochondria Different-Phenotype (%),[6],25%
same,Population Mitotic Cells (%),[6],5%
same,Population Pyknosed Nuclei (%),[6],25%
same,Population Tubulin-Different-Phenotype (%),[6],16%
same,Total Cell Count,[6],77
same,Population Apoptotic (%),[7],88%
same,Population Fragmented Nuclei (%),[7],37%
same,Population Healthy Nuclei (%),[7],50%
same,Population Hoechst High Intensity Objects (%),[7],11%
same,Population Membrane Permeable-Phenotype (%),[7],34%
same,Population Mitochondria Different-Phenotype (%),[7],40%
same,Population Mitotic Cells (%),[7],12%
same,Population Normal (%),[7],88%
same,Population Pyknosed Nuclei (%),[7],12%
same,Population Tubulin-Different-Phenotype (%),[7],37%
same,Total Cell Count,[7],229
same,Population Apoptotic (%),[8],95%
same,Population Fragmented Nuclei (%),[8],30%
same,Population Healthy Nuclei (%),[8],49%
same,Population Hoechst High Intensity Objects (%),[8],12%
same,Population Membrane Permeable-Phenotype (%),[8],43%
same,Population Mitochondria Different-Phenotype (%),[8],54%
same,Population Mitotic Cells (%),[8],4%
same,Population Normal (%),[8],87%
same,Population Pyknosed Nuclei (%),[8],20%
same,Population Tubulin-Different-Phenotype (%),[8],61%
same,Total Cell Count,[8],128
same,Population Apoptotic (%),[9],95%
same,Population Fragmented Nuclei (%),[9],56%
same,Population Healthy Nuclei (%),[9],22%
same,Population Hoechst High Intensity Objects (%),[9],16%
same,Population Membrane Permeable-Phenotype (%),[9],30%
same,Population Mitochondria Different-Phenotype (%),[9],14%
same,Population Mitotic Cells (%),[9],4%
same,Population Normal (%),[9],83%
same,Population Pyknosed Nuclei (%),[9],21%
same,Population Tubulin-Different-Phenotype (%),[9],26%
same,Total Cell Count,[9],227
same,Population Apoptotic (%),[10],100%
same,Population Fragmented Nuclei (%),[10],59%
same,Population Healthy Nuclei (%),[10],11%
same,Population Hoechst High Intensity Objects (%),[10],12%
same,Population Mitochondria Different-Phenotype (%),[10],20%
same,Population Mitotic Cells (%),[10],0%
same,Population Normal (%),[10],87%
same,Population Pyknosed Nuclei (%),[10],28%
same,Population Tubulin-Different-Phenotype (%),[10],10%
same,Total Cell Count,[10],99
same,Population Apoptotic (%),[11],94%
same,Population Fragmented Nuclei (%),[11],47%
same,Population Healthy Nuclei (%),[11],31%
same,Population Hoechst High Intensity Objects (%),[11],21%
same,Population Membrane Permeable-Phenotype (%),[11],43%
same,Population Mitochondria Different-Phenotype (%),[11],45%
same,Population Mitotic Cells (%),[11],5%
same,Population Normal (%),[11],78%
same,Population Pyknosed Nuclei (%),[11],21%
same,Population Tubulin-Different-Phenotype (%),[11],45%
same,Total Cell Count,[11],223
same,Population Apoptotic (%),[12],96%
same,Population Fragmented Nuclei (%),[12],50%
same,Population Healthy Nuclei (%),[12],25%
same,Population Hoechst High Intensity Objects (%),[12],23%
same,Population Membrane Permeable-Phenotype (%),[12],65%
same,Population Mitochondria Different-Phenotype (%),[12],34%
same,Population Mitotic Cells (%),[12],4%
same,Population Normal (%),[12],76%
same,Population Pyknosed Nuclei (%),[12],24%
same,Population Tubulin-Different-Phenotype (%),[12],65%
same,Total Cell Count,[12],134
